Experimental findings from ChEMBL document CHEMBL4825680, “Structure-based discovery of potent and selective small-molecule inhibitors targeting signal transducer and activator of transcription 3 (STAT3)” (Eur J Med Chem, 2021) are described below.

Activity calls are given as the source filed them. The rule behind the calls is not given here.

Data set [1] deals with T1, Signal transducer and activator of transcription 3 (Homo sapiens, UniProt P40763). Put plainly: Inhibition of STAT3 phosphorylation at Ser727 residue in human MDA-MB-231 cells at 3 uM after 3 hrs by Western blotting analysis. It counts as cell-based. On the technique in general: A western blot detects proteins with antibodies after separation by electrophoresis.
T1 sequence (P40763 whole entry): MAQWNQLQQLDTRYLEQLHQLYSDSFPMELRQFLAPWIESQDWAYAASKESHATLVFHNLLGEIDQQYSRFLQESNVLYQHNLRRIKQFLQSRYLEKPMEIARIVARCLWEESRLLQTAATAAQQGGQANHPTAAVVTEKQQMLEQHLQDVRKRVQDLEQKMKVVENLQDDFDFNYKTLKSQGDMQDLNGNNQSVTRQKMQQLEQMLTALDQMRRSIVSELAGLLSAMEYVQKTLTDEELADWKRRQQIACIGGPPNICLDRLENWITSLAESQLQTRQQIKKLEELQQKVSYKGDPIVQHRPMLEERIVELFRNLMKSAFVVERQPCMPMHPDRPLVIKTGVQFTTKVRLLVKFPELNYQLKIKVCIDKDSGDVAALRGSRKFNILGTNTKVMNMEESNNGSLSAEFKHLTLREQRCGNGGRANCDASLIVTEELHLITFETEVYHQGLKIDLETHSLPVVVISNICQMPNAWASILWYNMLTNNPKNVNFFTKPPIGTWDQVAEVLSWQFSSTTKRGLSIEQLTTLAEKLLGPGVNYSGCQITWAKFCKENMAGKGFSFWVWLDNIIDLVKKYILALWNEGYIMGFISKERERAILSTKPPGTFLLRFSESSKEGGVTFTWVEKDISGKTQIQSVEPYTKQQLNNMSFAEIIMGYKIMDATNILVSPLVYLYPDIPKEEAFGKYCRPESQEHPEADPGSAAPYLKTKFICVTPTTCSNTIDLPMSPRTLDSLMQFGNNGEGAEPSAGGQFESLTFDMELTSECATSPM
For data set [2], the target named is T2, Signal transducer and activator of transcription 5A (Homo sapiens) (UniProt P42229).
T2 sequence (whole entry): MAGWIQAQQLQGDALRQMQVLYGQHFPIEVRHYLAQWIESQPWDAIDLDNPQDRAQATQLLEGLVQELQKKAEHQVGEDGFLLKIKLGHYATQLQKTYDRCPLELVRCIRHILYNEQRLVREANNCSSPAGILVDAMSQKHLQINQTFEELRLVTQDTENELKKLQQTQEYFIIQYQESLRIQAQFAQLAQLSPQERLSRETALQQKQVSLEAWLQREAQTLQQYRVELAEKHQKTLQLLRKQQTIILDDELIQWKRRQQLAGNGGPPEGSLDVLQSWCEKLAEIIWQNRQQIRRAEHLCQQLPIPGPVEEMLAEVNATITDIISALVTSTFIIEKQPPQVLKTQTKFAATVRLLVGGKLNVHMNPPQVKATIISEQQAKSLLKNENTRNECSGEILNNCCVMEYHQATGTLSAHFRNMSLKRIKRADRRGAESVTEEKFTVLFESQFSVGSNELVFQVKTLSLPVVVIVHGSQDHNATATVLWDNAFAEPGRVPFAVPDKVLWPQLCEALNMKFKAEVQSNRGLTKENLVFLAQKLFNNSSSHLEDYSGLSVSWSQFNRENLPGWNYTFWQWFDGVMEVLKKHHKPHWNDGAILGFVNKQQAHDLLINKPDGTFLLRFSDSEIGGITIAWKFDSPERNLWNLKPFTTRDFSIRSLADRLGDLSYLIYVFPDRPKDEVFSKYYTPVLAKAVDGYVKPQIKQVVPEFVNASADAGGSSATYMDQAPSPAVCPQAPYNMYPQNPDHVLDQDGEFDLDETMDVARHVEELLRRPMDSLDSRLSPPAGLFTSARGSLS
The data set is described as follows: Inhibition of STAT5 DNA binding in human MDA-MB-468 cells at 3 uM after 3 hrs by EMSA analysis. In kind it is cell-based. The gist of the method: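 Cells exposed to vehicle or compound for 3 h. Nuclear extracts prepared and BCA-quantified. Nuclear protein (8–10 µg) incubated with biotinylated STAT3 or STAT5 probe, resolved on 6% native polyacrylamide gel, transferred to nylon membrane and detected with a gel-shift kit.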
On the technique in general: A gel shift assay detects complexes by their altered migration in electrophoresis.

Data set [3] has as its target T1, Signal transducer and activator of transcription 3. Put plainly: Inhibition of STAT3 in human MDA-MB-231 cells assessed as downregulation of Bcl-xL expression at 0.3 to 3 uM after 24 hrs by western blot analysis. In kind it is cell-based. Particulars: dose 0.3-3 µM. In outline:
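TNBC cells given vehicle (0.1% DMSO) or graded compound levels for 24 h, lysed in RIPA with PMSF and phosphatase inhibitors. BCA-quantified lysate (20–50 µg) run on SDS-PAGE, transferred to PVDF, blocked in 5% BSA. Probed overnight at 4 °C for Bcl-xL, Mcl-1 and c-Myc, with β-actin. HRP secondary, ECL detection. Three independent experiments.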

Data set [4] in a line: Antiproliferative activity against human MDA231-LM2-4175 cells assessed as reduction in cell viability after 72 hrs by CCK8 assay. In kind it is functional, cell-based. As to conditions: MDA231-LM2-4175, 72 h. In outline: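 Cells seeded at 1000–8000 per well were grown overnight, then exposed to 0.1–100 μM compound or 0.1% DMSO vehicle for 72 h. CCK-8 was added for 0.5–4 h at 37 °C and absorbance read at 480 nm. Viability = (OD compound − blank)/(OD vehicle − blank) × 100, with medium as blank. IC50 fitted from three independent experiments.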
(Tetrazolium dyes change colour on reduction, which living cells bring about.)

Data set [5] concerns HCC70. Put plainly: Inhibition of colony formation in human HCC70 cells at 0.3 uM after 10 to 15 days by crystal violet staining based assay. It counts as functional, cell-based. As to conditions: time 10-15 day. In outline:
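Cells seeded at 0.5×10^3–1×10^3 per well; compound added the next day. Medium and compound renewed every 2–3 days. After about 10–15 days, colonies fixed with 4% paraformaldehyde, stained with crystal violet, scanned and quantified by image analysis. Triplicate.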

Data set [6] concerns MDA-MB-231. The data set is described as follows: Antiproliferative activity against STAT3 knocked down human MDA-MB-231 cells assessed as reduction in cell viability. In kind it is functional, cell-based. The gist of the method: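 MDA-MB-231 cells at 60–70% confluence were transfected with STAT3 siRNA or negative-control siRNA using DharmaFECT. Viability was then read by CCK-8.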

Data set [7] concerns MDA-MB-231. The data set is described as follows: Induction of apoptosis in human MDA-MB-231 cells assessed as viable cells at 1 uM after 48 hrs by Annexin-V-FITC/propidium iodide staining based flow cytometric analysis (reference value: 93.4%). It counts as functional. As to conditions: read-out: Activity.
Data set [8] relates to MDA-MB-231. The data set is described as follows: Induction of apoptosis in human MDA-MB-231 cells assessed as early apoptotic cells at 1 uM after 48 hrs by Annexin-V-FITC/propidium iodide staining based flow cytometric analysis (reference value: 2.98%). It counts as functional.
Data set [9] in a line: Induction of apoptosis in human MDA231-LM2-4175 cells assessed as late apoptotic cells at 3 uM after 48 hrs by Annexin-V-FITC/propidium iodide staining based flow cytometric analysis (reference value: 2.60%). In kind it is functional.
In data set [10] the test system is MDA-MB-468. Put plainly: Induction of apoptosis in human MDA-MB-468 cells assessed as necrotic cells at 1 uM after 48 hrs by Annexin-V-FITC/propidium iodide staining based flow cytometric analysis (reference value: 0.240%). In kind it is functional.
Data set [11] has as its system MDA231-LM2-4175. Put plainly: Induction of apoptosis in human MDA231-LM2-4175 cells assessed as increase in caspase-7 cleavage at 1 uM after 48 hrs by Western blot analysis. It counts as functional, cell-based. The gist of the method:
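Breast cancer cells given vehicle (0.1% DMSO) or compound, then lysed in RIPA buffer with PMSF and phosphatase inhibitors. BCA-quantified lysate (20–50 µg) run on 8 or 12% SDS-PAGE and transferred to PVDF. Blocked in 5% BSA, probed overnight at 4 °C for PARP and cleaved caspase-7, HRP secondary, ECL detection. β-actin as loading control.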

The nature of data set [12]: Toxicity in mouse xenografted with human MDA-MB-231-4175 cells assessed as morphological change in kidney at 5 to 15 mg/kg, […] once daily for 20 days by HE staining based assay. It counts as organism-based. As to conditions: in vivo, iv, 480 h, dose 5-15 mg/kg, time 20 day. In outline:
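Female NOD-SCID mice aged 4–5 weeks, given 2×10^6–3×10^6 MDA-MB-231-4175 cells subcutaneously in the flank. At about 100 mm³ tumour volume, randomised n=6/group: vehicle (PBS with 15% Cremophor EL), 5 or 15 mg/kg intraperitoneally daily. Killed at day 20; heart, liver, spleen, lung and kidney collected for morphological examination.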

The subject of data set [13] is Breast cancer cell line. The data set is described as follows: Antitumor activity against patient-derived breast cancer cells xenografted in NOD/SCID mouse assessed as reduction in Ki67 expression at 5 to 15 mg/kg, iv administered once daily for 20 days by immunohistochemical analysis. In kind it is functional, organism-based. Particulars: Homo sapiens, dose 5-15 mg/kg, time 20.0 day.

In data set [14] the test system is Breast cancer cell line. The data set is described as follows: Antitumor activity against patient-derived breast cancer cells xenografted in NOD/SCID mouse assessed as reduction in Bcl-xL expression at 5 to 15 mg/kg, iv administered once daily for 20 days by Western blotting analysis. It counts as functional, organism-based. Particulars: Homo sapiens, dose 5-15 mg/kg, time 20.0 day.

For orientation: IC50 means the midpoint of a concentration-inhibition curve. In the case of `O=C(Cc1c(-c2ccccc2)nc2ccccn12)Nc1ccc2c(c1)S(=O)(=O)C=C2`, the inhibition result in data set [1], in [3] and in [5] was “Active” in each case. For the same compound, the inhibition entry in [2] is “inactive”. For the same compound, the IC50 in data set [4] turned out to be 2500 nM. The outcome in data set [6] was inactive. Also, the viability at 1 µM in data set [7] was 83.5%. Moreover, the Activity in data set [8] was 7.38%; in data set [9], 5.71%; in [10] it was 1.54%; in data set [12] it was “Non-Toxic”. Also, the outcome in [11], in data set [13] and in data set [14] was Active.
